Source: PubChem BioAssay (several laboratories)
FLuc stim CS: affects firefly luciferase, flagging false hits in luciferase stimulation screens. P08659. ATPlite luciferase biochemical, luminescence, 10 min; 0 = ATP-free wells, 1 = DMSO control. activation factor at 10 µM. 200,000 tested, under 10 active. AID 1027;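 active = luciferase activation factor, scaled between plate controls, of at least 2 with compound at 10 µM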
Target sequence (P08659 whole entry, looked up): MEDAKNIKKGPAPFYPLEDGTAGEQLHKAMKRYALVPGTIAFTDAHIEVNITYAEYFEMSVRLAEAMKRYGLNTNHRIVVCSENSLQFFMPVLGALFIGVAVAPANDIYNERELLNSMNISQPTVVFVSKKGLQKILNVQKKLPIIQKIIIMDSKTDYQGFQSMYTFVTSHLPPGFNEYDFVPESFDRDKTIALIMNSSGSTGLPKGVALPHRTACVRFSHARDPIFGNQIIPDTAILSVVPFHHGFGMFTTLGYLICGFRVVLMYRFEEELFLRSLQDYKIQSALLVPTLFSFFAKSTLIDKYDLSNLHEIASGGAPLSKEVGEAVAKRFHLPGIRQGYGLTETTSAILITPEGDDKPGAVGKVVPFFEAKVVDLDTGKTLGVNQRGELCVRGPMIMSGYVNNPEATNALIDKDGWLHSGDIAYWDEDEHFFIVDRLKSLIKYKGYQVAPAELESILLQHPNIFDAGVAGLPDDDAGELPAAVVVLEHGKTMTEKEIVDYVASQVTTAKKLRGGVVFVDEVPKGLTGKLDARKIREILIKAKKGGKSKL
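assay system = Luciferase/luciferin detection reagent, cell-free biochemical luciferase assay | also added = ATP substrate | times = 10 min post-reagent at room temperature | measured by = luminescence from luciferase reaction | measure = luciferase activation, seen as luminescence increase over controls | benchmarks = low control with PBS replacing ATP, high control enzyme plus ATP without compound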
FLuc inhib CS: inhibits firefly luciferase, flagging false hits in luciferase inhibition screens. P08659. inhibition, % at 10 µM. hit rate 1.5% among 200,000. AID 1006. ATPLite firefly luciferase biochemical luminescence, 10 min;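 active = inhibition above about 50% when tested at 10 µM, limit read from the data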
APP 5'UTR act: APP 5'UTR luciferase reporter activation; SH-SY5Y APP 5'UTR luciferase reporter, luminescence; zero percent = DMSO vehicle wells; activation, % at 2 µM; hit rate 1% among 190,000;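 active = activation above a set limit, based on mean plus 3 SD of controls, cut at about 140% in these data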
Rad51 HR inh: blocks human Rad51 in homologous recombination. Q06609. hRad51 DNA strand exchange, fluorescence dequenching. inhibition, % at 10 µM. hit rate 0.085% among 200,000;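 active = inhibition above 40% at the single screening dose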;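 note: 0% = DMSO control wells and 100% = blanks with heterologous ssDNA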
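Material: hRad51 filaments on single-stranded DNA; Reagent: Donor/quencher-labelled 47-bp dsDNA substrate; Compound: 10 µM final, single point; Schedule: 37 °C 15-min filament assembly, 30-min compound preincubation, 15-min exchange; Technique: FRET fluorescence, excitation 485 nm, emission 520 nm; Benchmarks: control wells and blank wells on each plate.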
STAT1 activator: increases IFN-gamma driven STAT1 reporter signal. AID 932. NIH 3T3 STAT1-luciferase reporter, luminescence; 100% = IFN-gamma alone, no compound. hit rate 2.6% among 200,000. activation (% of control), % at 5.5 µM;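 active = activation above the screen-wide mean activation plus 3 SD, cut at about 130% in these data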;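 note: raw ratio to IFN-gamma control signal so 100% means no change and 0% no light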
NF-kB neuron act: raises NF-kB expression in human neuronal cells | NF-kB reporter expression; active compounds read high | fold change at 12.5 µM | hit rate 1.6% among 190,000 | AID 1239; in the data active = fold change above about 3.3
STAT1 activ conf: STAT1 activation, confirmation assay. shares compounds with STAT1 activator. NIH 3T3 STAT1-luciferase reporter, IFN-gamma potentiation, luminescence; 100% = IFN-gamma EC80 alone, no compound. activation (% of control), % at 5.7 µM. hit rate 97% among 1,200. AID 1262;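 active = activation above a set limit carried over from the earlier primary STAT1 screen, cut at about 140% in these data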;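 note: simple ratio to median IFN-gamma plus DMSO wells so 0% means no light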
NFkB act STAT1ct: NF-kappaB activation in STAT1 activator counter-screen; shares compounds with STAT1 activator; HEK293T NF-kB luciferase reporter, TNF-alpha stimulated, luminescence; 100% = TNF-alpha with vehicle only; activation (% of control), % at 5.7 µM; hit rate 43% among 1,200;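 active = activation above the mean of solvent-only control wells plus 3 SD, set per campaign, cut at about 130% in these data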;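 note: TNF-alpha given at a submaximal dose yielding about 80% of full reporter signal; values are well signal over median control so 100% means no change and 0% no light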
STAT3 act 2: human STAT3 activation in STAT1 activator counter-screen. U3A cells STAT3-luciferase reporter, IL-6, luminescence; cells lack STAT1; 100 = IL-6 alone, no compound effect. activation (% of control), % at 5.7 µM. shares compounds with STAT1 activator. AID 1316. hit rate 46% among 1,200;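 active = activation above the solvent-only control well mean plus 3 SD, set per plate batch, cut at about 110% in these data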;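 note: 0% = no luminescence and 100% = median IL-6 plus DMSO wells; higher means more STAT3 reporter activation so hits are non-selective activators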
An asterisk follows results filed as active; . = no result given. Rows were chosen to be rich in hits. Some 3.9% of all compounds tested hit in one or more screens of this group.

SMILES	FLuc stim CS	FLuc inhib CS	APP 5'UTR act	Rad51 HR inh	STAT1 activator	NF-kB neuron act	STAT1 activ conf	NFkB act STAT1ct	STAT3 act 2
CCN1C(=S)SC(=O)C1=C1C=C(C)N(Cc2ccco2)C(C)=C1	1	2	122	.	198*	3	278*	151*	127*
O=C(Nc1ccccc1)c1cc2ccccc2o1	0.3	74*	230*	-1	153*	8.8*	227*	134*	99
Cc1ccc2nc(-c3ccc(NC(=O)CN4C(=O)NC(C)(c5ccc(OC(F)F)cc5)C4=O)cc3)sc2c1 (stereo not drawn)	0.8	24	150*	-5	155*	1.5	186*	129	113*
CCC1(C)Cc2c(sc3nnn(Cc4ccccc4Cl)c(=O)c23)CO1 (stereo not drawn)	1	-3	-6	-3	102	0.78	.	.	.
Clc1ccc(-n2nnc(-c3cccnc3)n2)cc1Cl	0.9	12	51	-2	159*	2.3	149*	125	108
COc1cc(OC)cc(C(=O)Nc2nc3ccc(S(C)(=O)=O)cc3s2)c1	1	0	37	-3	103	0.78	.	.	.
COc1cc(NC(=S)N2CCCC(CO)C2)cc(OC)c1 (stereo not drawn)	1	2	-17	-55	109	1.1	.	.	.
COc1ncccc1-c1nnn(-c2ccc(C)cc2)n1	0.3	66*	98	1	152*	3.7*	205*	141*	117*
Cc1ccc2nc(-c3ccc(NC(=O)COC(=O)c4ccc([N+](=O)[O-])o4)cc3)sc2c1	0.5	47	106	-1	155*	6*	170*	99	69
COc1ccc(C(N)=S)cc1	1.1	-7	6	1	99	1.2	.	.	.
COc1ccc2nc(NC(=S)N(C)C)sc2c1	0.7	30	48	-3	171*	11*	257*	127	86
O=C(/C=C/Nc1ccc(F)c(F)c1)c1cccs1	0.2	80*	144*	-4	169*	9.8*	229*	122	132*
Cc1cc(Cl)ccc1OCC(=O)NC1CCCC1	1	0	17	6	106	1.6	.	.	.
CCNC(=S)/N=C(\N)Nc1nc(C)c2cc(C)ccc2n1	0.8	15	66	.	182*	2	179*	141*	125*
CN(C)/C=C1\C(=O)N(c2ccc([N+](=O)[O-])cc2)N=C1c1ccccc1	1	3	31	-3	184*	1.1	173*	126	120*
S=C(NCCc1ccccc1)Nc1cnc2ccccc2c1	1	-4	-1	9	125	1.8	.	.	.
Nc1c(-c2ccccc2)cnc2cc(-c3ccccc3)nn12	0.1	86*	290*	24	158*	4.8*	276*	134*	98
O=C1Nc2ccccc2S/C1=C/NCc1ccccc1Cl	0.9	6	0	-2	97	1.4	.	.	.
Cc1occc1-c1nnc(-c2cc([N+](=O)[O-])cc([N+](=O)[O-])c2)o1	1	-4	-5	-8	100	0.98	.	.	.
Cc1ccc2c(c1)-c1[nH]c(=S)ncc1CS2	1	-5	15	36	100	1.4	.	.	.
COC(=O)C1(C)Cc2cc(OC(C)=O)c(OC(C)=O)cc2N1 (stereo not drawn)	.	.	.	12	.	.	.	.	.
COc1ccc(OC)c(C(=O)COC(=O)c2cccnc2Cl)c1	1	2	8	18	83	1.4	.	.	.
CCc1cc2cc(C(=O)Nc3ccc(F)cc3)sc2s1	0.9	5	31	3	122	1.2	.	.	.
N/C(=N\OC(=O)c1ccco1)c1ccc(Br)cc1	0.7	34	173*	-7	162*	3.7*	158*	123	102
C/C(=N/NC(=O)c1ccco1)c1ccc(NC(=O)c2ccc(F)cc2)cc1	1	3	56	2	155*	1	125	118	96
Fc1cccc2sc(Nc3nc4cc5c(cc4s3)OCCO5)nc12	0.2	79*	162*	7	170*	1.7	249*	108	132*
Cc1cc(C(=O)CSc2nc3ccc(Cl)cc3[nH]2)c(C)n1C	1	-2	11	-1	90	0.73	.	.	.
O=C(COc1ccccc1Cl)Nc1ccc(Cl)cn1	0.3	69*	198*	0	151*	6.8*	198*	120	108
CCC(=O)Nc1nc(C)c(-c2csc(Nc3ccccn3)n2)s1	1	-4	49	0	157*	1.3	161*	119	99
COc1ccc(N=c2oc3ccc(OC)cc3cc2-c2nc3ccccc3[nH]2)cc1	1	4	4	5	127	2.6	.	.	.
